Reference: ChEMBL document CHEMBL2401693, “Chromatographic separation of piracetam and its metabolite in a mixture of microsomal preparations, followed by an MS/MS analysis” (Eur J Med Chem, 2013)

Tests used:
Liver microsomes [1] = assay: Drug metabolism in human liver microsomes assessed as Metabolite M1 formation after 50 mins by UPLC-MS/MS analysis; assay type: ADME, Microsome
How it was run: (§1)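 Pooled human liver microsomes (30 donors), 0.5 mg protein/ml, in 50 mM Tris-HCl pH 7.4 with 5 mM MgCl2 and 50 mM piracetam (final 500 µL), triplicate tubes, 37 °C with shaking. After 10-min preincubation, reaction started with 2 mM NADPH. Stopped with cold ethyl acetate at the stated time, then centrifuged, reconstituted in mobile phase and analysed by UPLC-MS/MS.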

Liver microsomes [2] = assay: Drug metabolism in human liver microsomes assessed as Metabolite M1 formation after 40 mins by UPLC-MS/MS analysis; assay type: ADME, Microsome; how it was run: as §1
Liver microsomes [3] = assay: Drug metabolism in human liver microsomes assessed as Metabolite M1 formation after 30 mins by UPLC-MS/MS analysis; assay type: ADME, Microsome; settings: 0.5 h; how it was run: as §1
Liver microsomes [4] = assay: Drug metabolism in human liver microsomes assessed as Metabolite M1 formation after 20 mins by UPLC-MS/MS analysis; assay type: ADME, Microsome; how it was run: as §1
Liver microsomes [5] = assay: Drug metabolism in human liver microsomes assessed as Metabolite M1 formation after 10 mins by UPLC-MS/MS analysis; assay type: ADME, Microsome; how it was run: as §1
Liver microsomes [6] = assay: Metabolic stability in human liver microsomes assessed as retention time by UPLC-MS/MS analysis; assay type: ADME, Microsome
How it was run: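 UPLC on BEH column (1.7 µm) at 30 °C, isocratic acetonitrile/10 mM ammonium acetate pH 5.0 (15:85), 0.3 ml/min, 5 µL injection, PDA 209 nm with Q-TOF ESI positive mode.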

Rattus norvegicus [7] = assay: […] in Wistar rat assessed as Metabolite M1 at 50 mg/kg, po; assay type: ADME, organism-based; design: dose 50 mg/kg, route oral; settings: in vivo
Rattus norvegicus [8] = assay: Apparent elimination half life in Wistar rat assessed as Metabolite M1 at 50 mg/kg, po; assay type: ADME, organism-based; design: dose 50 mg/kg, route oral; settings: in vivo
Rattus norvegicus [9] = assay: Clearance in Wistar rat assessed as Metabolite M1 at 50 mg/kg, po; assay type: ADME, organism-based; design: dose 50 mg/kg, route oral; settings: in vivo
Rattus norvegicus [10] = assay: AUC (0 to infinity) in Wistar rat assessed as Metabolite M1 at 50 mg/kg, po; assay type: ADME, organism-based, Plasma; design: dose 50 mg/kg, route oral, time infinity; settings: in vivo
Rattus norvegicus [11] = assay: Tmax in Wistar rat assessed as Metabolite M1 at 50 mg/kg, po; assay type: ADME, organism-based; design: dose 50 mg/kg, route oral; settings: in vivo
Rattus norvegicus [12] = assay: AUC (0 to t) in Wistar rat assessed as Metabolite M1 at 50 mg/kg, po; assay type: ADME, organism-based, Plasma; design: dose 50 mg/kg, route oral; settings: in vivo
Rattus norvegicus [13] = assay: Cmax in Wistar rat assessed as Metabolite M1 at 50 mg/kg, po; assay type: ADME, organism-based; design: dose 50 mg/kg, route oral; settings: in vivo
Plasma [14] = assay: Stability in rat plasma assessed as metabolite M1 at 180 ng/ml after 10 days at -80 degC; assay type: ADME, cell-free; settings: 240 h
How it was run: (§2)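 M1 spiked into drug-free rat plasma at QC low and high levels, six replicates per level; extracted with ethyl acetate, UPLC-MS/MS. Conditions: bench top room temperature, frozen storage, three freeze–thaw cycles (frozen ≥12 h each), processed samples in autosampler. Stable if accuracy and precision within 15%; reported as % nominal and RSD.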

Plasma [15] = assay: Stability in rat plasma assessed as Metabolite M1at 20 ng/ml after 10 days at -80 degC; assay type: ADME, cell-free; settings: 240 h; how it was run: as §2
Plasma [16] = assay: Stability in rat plasma assessed as metabolite M1 at 180 ng/ml after 24 hrs by autosampler analysis; assay type: ADME, cell-free; how it was run: as §2
Plasma [17] = assay: Stability in rat plasma assessed as Metabolite M1at 20 ng/ml after 24 hrs by autosampler analysis; assay type: ADME, cell-free; how it was run: as §2
Plasma [18] = assay: Stability in rat plasma assessed as metabolite M1 at 180 ng/ml during three freeze-thaw cycles; assay type: ADME, cell-free; how it was run: as §2
Plasma [19] = assay: Stability in rat plasma assessed as metabolite M1 at 180 ng/ml after 30 days at -20 degC; assay type: ADME, cell-free; settings: 720 h; how it was run: as §2
Plasma [20] = assay: Stability in rat plasma assessed as Metabolite M1at 20 ng/ml during three freeze-thaw cycles; assay type: ADME, cell-free; how it was run: as §2
Plasma [21] = assay: Stability in rat plasma assessed as metabolite M1 at 180 ng/ml after 2 hrs at room temperature; assay type: ADME, cell-free; how it was run: as §2
Plasma [22] = assay: Stability in rat plasma assessed as Metabolite M1at 20 ng/ml after 30 days at -20 degC; assay type: ADME, cell-free; settings: 720 h; how it was run: as §2
Plasma [23] = assay: Stability in rat plasma assessed as Metabolite M1at 20 ng/ml after 2 hrs at room temperature; assay type: ADME, cell-free; how it was run: as §2
Liver microsomes [24] = assay: Metabolic stability in human liver microsomes assessed as compound remaining after 50 mins by UPLC-MS/MS analysis; assay type: ADME, Microsome
Liver microsomes [25] = assay: Metabolic stability in human liver microsomes assessed as compound remaining after 40 mins by UPLC-MS/MS analysis; assay type: ADME, Microsome
Liver microsomes [26] = assay: Metabolic stability in human liver microsomes assessed as compound remaining after 30 mins by UPLC-MS/MS analysis; assay type: ADME, Microsome; settings: 0.5 h
Liver microsomes [27] = assay: Metabolic stability in human liver microsomes assessed as compound remaining after 20 mins by UPLC-MS/MS analysis; assay type: ADME, Microsome
Liver microsomes [28] = assay: Metabolic stability in human liver microsomes assessed as compound remaining after 10 mins by UPLC-MS/MS analysis; assay type: ADME, Microsome

## O=C(O)CN1CCCC1=O
Liver microsomes [1]
  Drug metabolism: 13.89 µM
Liver microsomes [2]
  Drug metabolism: 9.23 µM
Liver microsomes [3]
  Drug metabolism: 6.45 µM
Liver microsomes [4]
  Drug metabolism: 4.79 µM
Liver microsomes [5]
  Drug metabolism: 2.42 µM
Liver microsomes [6]
  Retention_time: 2.042 min

## NC(=O)CN1CCCC1=O [PIRACETAM]
Rattus norvegicus [7]
  MRT: 5.542 h
Rattus norvegicus [8]
  betat1/2(app): 3.652 h
Rattus norvegicus [9]
  CL: 887.3 mL/min/kg
Rattus norvegicus [10]
  AUC: 939.178 µg·h/mL
Rattus norvegicus [11]
  Tmax: 1 h
Rattus norvegicus [12]
  AUCt: 928.445 µg·h/mL
Rattus norvegicus [13]
  Cmax: 155.39 ng/mL
Plasma [14]
  Drug metabolism: 179.13 ng/mL
Plasma [15]
  Drug metabolism: 18.853 ng/mL
Plasma [16]
  Drug metabolism: 178.753 ng/mL
Plasma [17]
  Drug metabolism: 19.043 ng/mL
Plasma [18]
  Drug metabolism: 178.42 ng/mL
Plasma [19]
  Drug metabolism: 179.123 ng/mL
Plasma [20]
  Drug metabolism: 18.88 ng/mL
Plasma [21]
  Drug metabolism: 178.883 ng/mL
Plasma [22]
  Drug metabolism: 18.787 ng/mL
Plasma [23]
  Drug metabolism: 19.347 ng/mL
Liver microsomes [24]
  Stability: 36.22 µM
Liver microsomes [25]
  Stability: 40.56 µM
Liver microsomes [26]
  Stability: 43.78 µM
Liver microsomes [27]
  Stability: 45.66 µM
Liver microsomes [28]
  Stability: 47.56 µM
Liver microsomes [6]
  Retention_time: 2.726 min
